Source: ChEMBL document CHEMBL1250472, “"Clicked" bivalent ligands containing curcumin and cholesterol as multifunctional abeta oligomerization inhibitors: design, synthesis, and biological characterization” (J Med Chem, 2010)
Each block holds one compound with its values, some of them ahead of it. Activity calls are given as the source filed them. No cut-off for these calls is given here.

Assays:
[1] = biological target: Amyloid-beta precursor protein (Homo sapiens) (UniProt P05067); test: Inhibition of APP expressed in human MC65 cells assessed as inhibition of amyloid beta oligomer formation at 10 uM by Western blotting after removal of tetracycline
SH-SY5Y [2] = test: Cytotoxicity against human SH-SY5Y cells after 48 hrs
MC65 [3] = test: Cytoprotective activity against amyloid-beta oligomer-induced cytotoxicity in human MC65 cells after 72 hrs
SH-SY5Y [4] = test: Cytoprotective activity against amyloid-beta oligomer-induced cytotoxicity in human SH-SY5Y cells at 2 to 8 uM after 48 hrs
SH-SY5Y [5] = test: Cytoprotective activity against amyloid-beta oligomer-induced cytotoxicity in human SH-SY5Y cells at 16 uM after 48 hrs
[6] = biological target: Amyloid-beta precursor protein (Homo sapiens) (UniProt P05067); test: Inhibition of APP expressed in human MC65 cells assessed as inhibition of amyloid beta 42 oligomerization by transmission electron microscopy; format: cell-based
MC65 [7] = test: Antioxidant activity in human MC65 cells assessed as decrease in oxidative stress by DCFH-DA assay; format: functional, cell-based
Procedure, shortened: (§1)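 MC65 cells, 4 × 10^4/well, grown 24 h, then exposed to compounds in Opti-MEM with or without TC for 24 h (blanks with compound only). DCFH-DA loaded at 25 μM final for 30 min at 37 °C, medium replaced, fluorescence read at 485/530 nm. Expressed as % of parallel -TC cultures, n = 5.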

[8] = Cellular uptake in human MC65 cells after 24 hrs by immunocytometry; format: ADME, cell-based; settings: mc65, 24 h
Procedure, shortened: (§2)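 MC65 cells exposed to compound (10 μM) for 24 h, fixed in 4% paraformaldehyde, permeabilized with 0.1% Triton X-100, DAPI-stained. Compound's own fluorescence located by confocal microscopy (excitation 355 and 494 nm). 1.0 μm optical sections through the cell depth, projected into a composite image.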

MC65 [9] = test: Antioxidant activity in human MC65 cells assessed as decrease in lipid peroxidation by DCFH-DA assay; format: functional, cell-based; settings: in the assay text read “intracellular oxidative stress” for “lipid peroxidation”
Procedure, shortened: as §1

[10] = Cytotoxicity against human MC65 cells after 72 hrs; settings: mc65, 72 h
[11] = biological target: Amyloid-beta precursor protein (Homo sapiens) (UniProt P05067); test: Inhibition of APP expressed in human MC65 cells assessed as inhibition of amyloid beta oligomer formation at 10 uM by Western blotting; format: cell-based
Procedure, shortened: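 MC65 cells, 1 × 10^6/well, exposed to compounds (10 μM) in Opti-MEM with or without TC for 24 h. Lysates (10 μg protein) run on 10-20% tris-tricine SDS-PAGE and blotted with 6E10 (1:2000), HRP secondary, chemiluminescence. Three independent experiments.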

[12] = Cytotoxicity against mouse NK cells after 24 hrs
MC65 [13] = test: Binding affinity to cell membrane/lipid raft of human MC65 cells after 24 hrs by immunocytometry; format: cell-based
Procedure, shortened: as §2

[14] = Apparent permeability from apical to basolateral side of human Caco-2 cells; format: ADME, cell-based
Procedure, shortened: (§3)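 Caco-2 cells, passages 30-50, grown 21 days on transwell inserts to confluence; TEER >400 ohm·cm² and lucifer yellow permeability <1 × 10^-6 cm/s. Compound at 10 μM added apical or basolateral in HBSS, 37 °C with shaking. Sampling at 30, 60, 120 min, HPLC with fluorescence detection. Permeability calculated by Fick's law; efflux ratio is B-A/A-B.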

MC65 [15] = test: Binding affinity to amyloid beta expressed in human MC65 cells after 24 hrs by immunocytometry; format: cell-based
Procedure, shortened: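 MC65 cells, 1 × 10^4/well, given compounds (10 μM) right after TC removal, 24 h. Surface stained with Alexa 488-CTX-B on ice, then fixed in 4% paraformaldehyde and permeabilized with Triton X-100. Stained with A11 oligomer antibody plus Alexa 568 secondary, DAPI counterstain. Confocal imaging; red puncta per cell averaged over five areas.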

SH-SY5Y [16] = test: Cytoprotective activity against amyloid-beta oligomer-induced cytotoxicity in human SH-SY5Y cells after 48 hrs
Spleen = test: Toxicity against mouse spleen after 24 hrs; format: tissue-based; settings: in vitro
[17] = Apparent permeability from basolateral to apical side of human Caco-2 cells; format: ADME, cell-based
Procedure, shortened: as §3

Chain of Amyloid-beta precursor protein (Homo sapiens) (P05067 whole entry): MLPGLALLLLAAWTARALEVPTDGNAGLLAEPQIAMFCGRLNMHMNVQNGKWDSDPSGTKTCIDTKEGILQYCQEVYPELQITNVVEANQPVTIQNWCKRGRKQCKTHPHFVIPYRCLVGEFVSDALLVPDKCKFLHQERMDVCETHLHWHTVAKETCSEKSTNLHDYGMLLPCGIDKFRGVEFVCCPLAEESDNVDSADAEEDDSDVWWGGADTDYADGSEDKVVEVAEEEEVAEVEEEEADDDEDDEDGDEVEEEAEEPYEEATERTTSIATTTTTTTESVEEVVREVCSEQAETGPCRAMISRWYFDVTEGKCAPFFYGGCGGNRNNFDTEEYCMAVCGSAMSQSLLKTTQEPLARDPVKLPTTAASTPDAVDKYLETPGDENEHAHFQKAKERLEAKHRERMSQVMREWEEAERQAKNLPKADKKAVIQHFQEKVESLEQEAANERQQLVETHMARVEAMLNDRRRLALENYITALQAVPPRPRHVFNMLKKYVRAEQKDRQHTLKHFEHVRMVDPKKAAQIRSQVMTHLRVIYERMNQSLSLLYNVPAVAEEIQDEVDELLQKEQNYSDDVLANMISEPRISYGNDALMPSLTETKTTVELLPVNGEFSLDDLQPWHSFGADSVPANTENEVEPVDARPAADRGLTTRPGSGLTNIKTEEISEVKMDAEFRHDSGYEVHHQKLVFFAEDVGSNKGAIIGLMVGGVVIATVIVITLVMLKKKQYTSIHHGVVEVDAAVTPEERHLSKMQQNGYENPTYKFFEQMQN

Compound: COc1cc(/C=C/C(=O)/C=C(O)/C=C/c2ccc(OCc3cn(CCCCCCNC(=O)CO[C@H]4CC[C@@]5(C)C(=CC[C@H]6[C@@H]7CC[C@H]([C@H](C)CCCC(C)C)[C@@]7(C)CC[C@@H]65)C4)nn3)c(OC)c2)ccc1O
inhibition [1]: inactive

Compound: COc1cc(/C=C/C(=O)/C(Cc2cn(CCCCCCNC(=O)CO[C@H]3CC[C@@]4(C)C(=CC[C@H]5[C@@H]6CC[C@H]([C@H](C)CCCC(C)C)[C@@]6(C)CC[C@@H]54)C3)nn2)=C(O)/C=C/c2ccc(O)c(OC)c2)ccc1O
inhibition [1]: inactive

Compound: COc1cc(/C=C/C(=O)/C(Cc2cn(CCCCCCNC(=O)CCNC(=O)CO[C@H]3CC[C@@]4(C)C(=CC[C@H]5[C@@H]6CC[C@H]([C@H](C)CCCC(C)C)[C@@]6(C)CC[C@@H]54)C3)nn2)=C(O)/C=C/c2ccc(O)c(OC)c2)ccc1O
inhibition [1]: Active
Activity [10]: Non-toxic

Compound: COc1cc(/C=C/C(=O)/C=C(O)/C=C/c2ccc(OCc3cn(CCCCNC(=O)CO[C@H]4CC[C@@]5(C)C(=CC[C@H]6[C@@H]7CC[C@H]([C@H](C)CCCC(C)C)[C@@]7(C)CC[C@@H]65)C4)nn3)c(OC)c2)ccc1O
inhibition [1]: inactive

Compound: COc1cc(/C=C/C(=O)/C=C(O)/C=C/c2ccc(OCc3cn(CCCCNC(=O)CCNC(=O)CO[C@H]4CC[C@@]5(C)C(=CC[C@H]6[C@@H]7CC[C@H]([C@H](C)CCCC(C)C)[C@@]7(C)CC[C@@H]65)C4)nn3)c(OC)c2)ccc1O
inhibition [1]: Active

Compound: COc1cc(/C=C/C(=O)/C=C(O)/C=C/c2ccc(OCc3cn(CCCCCCNC(=O)CCNC(=O)CCNC(=O)CO[C@H]4CC[C@@]5(C)C(=CC[C@H]6[C@@H]7CC[C@H]([C@H](C)CCCC(C)C)[C@@]7(C)CC[C@@H]65)C4)nn3)c(OC)c2)ccc1O
Activity [10]: Non-toxic

Compound: COc1cc(/C=C/C(=O)/C(Cc2cn(CCCCNC(=O)CCNC(=O)CO[C@H]3CC[C@@]4(C)C(=CC[C@H]5[C@@H]6CC[C@H]([C@H](C)CCCC(C)C)[C@@]6(C)CC[C@@H]54)C3)nn2)=C(O)/C=C/c2ccc(O)c(OC)c2)ccc1O
inhibition [1]: Active

Compound: COc1cc(/C=C/C(=O)/C(Cc2cn(CCCCCCNC(=O)CCNC(=O)CCNC(=O)CO[C@H]3CC[C@@]4(C)C(=CC[C@H]5[C@@H]6CC[C@H]([C@H](C)CCCC(C)C)[C@@]6(C)CC[C@@H]54)C3)nn2)=C(O)/C=C/c2ccc(O)c(OC)c2)ccc1O
inhibition [11]: Active
Activity [12]: Non-toxic
Activity (MC65 [13]): Active
Activity (MC65 [3]): Dose-dependent effect
inhibition [6]: Active
Activity (MC65 [7]): Active
inhibition [1]: Active
Papp A→B [14]: 7.1 ×10⁻⁶ cm/s
Activity (MC65 [15]): inactive
Activity (SH-SY5Y [16]): Active
Activity (Spleen): Toxic
Papp B→A [17]: 4.7 ×10⁻⁶ cm/s

Further lines, with some results ahead:

inhibition [1]: inactive
Compound: COc1cc(/C=C/C(=O)/C(Cc2cn(CCCCNC(=O)CO[C@H]3CC[C@@]4(C)C(=CC[C@H]5[C@@H]6CC[C@H]([C@H](C)CCCC(C)C)[C@@]6(C)CC[C@@H]54)C3)nn2)=C(O)/C=C/c2ccc(O)c(OC)c2)ccc1O

inhibition [6]: Active
inhibition [1]: inactive
Drug uptake [8]: Active
Compound: COc1cc(/C=C/C(=O)CC(=O)/C=C/c2ccc(O)c(OC)c2)ccc1O [CURCUMIN]
Activity (SH-SY5Y [2]): Toxic
Activity (MC65 [3]): Active
Activity (SH-SY5Y [4]): Active
Activity (SH-SY5Y [5]): inactive
Activity (MC65 [7]): Active
Activity (MC65 [9]): Active

inhibition [1]: Active
Compound: COc1cc(/C=C/C(=O)/C=C(O)/C=C/c2ccc(OCc3cn(CCCCNC(=O)CCNC(=O)CCNC(=O)CO[C@H]4CC[C@@]5(C)C(=CC[C@H]6[C@@H]7CC[C@H]([C@H](C)CCCC(C)C)[C@@]7(C)CC[C@@H]65)C4)nn3)c(OC)c2)ccc1O

inhibition [1]: inactive
Compound: CCCCNC(=O)CCC(=O)NCCCCCCn1cc(C/C(C(=O)/C=C/c2ccc(O)c(OC)c2)=C(O)\C=C\c2ccc(O)c(OC)c2)nn1

inhibition [1]: Active
Compound: COc1cc(/C=C/C(=O)/C(Cc2cn(CCCCNC(=O)CCNC(=O)CCNC(=O)CO[C@H]3CC[C@@]4(C)C(=CC[C@H]5[C@@H]6CC[C@H]([C@H](C)CCCC(C)C)[C@@]6(C)CC[C@@H]54)C3)nn2)=C(O)/C=C/c2ccc(O)c(OC)c2)ccc1O

inhibition [1]: inactive
Compound: CCCCNC(=O)CCC(=O)NCCCCCCn1cc(COc2ccc(/C=C/C(O)=C/C(=O)/C=C/c3ccc(O)c(OC)c3)cc2OC)nn1

inhibition [1]: Active
Compound: COc1cc(/C=C/C(=O)/C=C(O)/C=C/c2ccc(OCc3cn(CCCCCCNC(=O)CCNC(=O)CO[C@H]4CC[C@@]5(C)C(=CC[C@H]6[C@@H]7CC[C@H]([C@H](C)CCCC(C)C)[C@@]7(C)CC[C@@H]65)C4)nn3)c(OC)c2)ccc1O
